Activity calls are given as the source filed them. The rule behind the calls is not given here.
What was measured:
MCF7 [1] = experiment: Cytotoxicity against human MCF7 cells after 72 hrs by MTS assay; conditions: MCF7, 72 h
[2] = target: DNA topoisomerase 2-alpha (Homo sapiens) (UniProt P11388); experiment: Inhibition of human recombinant DNA topoisomerase 2alpha-mediated DNA cleavage assessed as decrease in relaxation of supercoiled plasmid substrate DNA at 40 uM after 30 mins by agarose gel electrophoresis
HT-29 [3] = experiment: Cytotoxicity against human HT-29 cells after 72 hrs by MTS assay; conditions: HT-29, 72 h
[4] = target: DNA topoisomerase 2-alpha (Homo sapiens) (UniProt P11388); experiment: Inhibition of human recombinant DNA topoisomerase 2alpha-mediated DNA cleavage assessed as decrease in relaxation of supercoiled plasmid substrate DNA at 20 uM after 30 mins by agarose gel electrophoresis
Nucleic Acid = experiment: Binding affinity to DNA by ethidium bromide staining-based FID assay; set-up: concentration or dose not given beside the values
[5] = target: DNA topoisomerase 2-alpha (Homo sapiens) (UniProt P11388); experiment: Inhibition of human recombinant DNA topoisomerase 2alpha-mediated DNA cleavage assessed as decrease in relaxation of supercoiled plasmid substrate DNA at 100 uM after 30 mins by agarose gel electrophoresis
[6] = target: T1, DNA topoisomerase 1 (Homo sapiens) (UniProt P11387); experiment: Inhibition of human recombinant DNA topoisomerase 1-mediated DNA cleavage assessed as decrease in relaxation of supercoiled plasmid substrate DNA at 40 uM after 30 mins by agarose gel electrophoresis
T1 sequence (whole entry): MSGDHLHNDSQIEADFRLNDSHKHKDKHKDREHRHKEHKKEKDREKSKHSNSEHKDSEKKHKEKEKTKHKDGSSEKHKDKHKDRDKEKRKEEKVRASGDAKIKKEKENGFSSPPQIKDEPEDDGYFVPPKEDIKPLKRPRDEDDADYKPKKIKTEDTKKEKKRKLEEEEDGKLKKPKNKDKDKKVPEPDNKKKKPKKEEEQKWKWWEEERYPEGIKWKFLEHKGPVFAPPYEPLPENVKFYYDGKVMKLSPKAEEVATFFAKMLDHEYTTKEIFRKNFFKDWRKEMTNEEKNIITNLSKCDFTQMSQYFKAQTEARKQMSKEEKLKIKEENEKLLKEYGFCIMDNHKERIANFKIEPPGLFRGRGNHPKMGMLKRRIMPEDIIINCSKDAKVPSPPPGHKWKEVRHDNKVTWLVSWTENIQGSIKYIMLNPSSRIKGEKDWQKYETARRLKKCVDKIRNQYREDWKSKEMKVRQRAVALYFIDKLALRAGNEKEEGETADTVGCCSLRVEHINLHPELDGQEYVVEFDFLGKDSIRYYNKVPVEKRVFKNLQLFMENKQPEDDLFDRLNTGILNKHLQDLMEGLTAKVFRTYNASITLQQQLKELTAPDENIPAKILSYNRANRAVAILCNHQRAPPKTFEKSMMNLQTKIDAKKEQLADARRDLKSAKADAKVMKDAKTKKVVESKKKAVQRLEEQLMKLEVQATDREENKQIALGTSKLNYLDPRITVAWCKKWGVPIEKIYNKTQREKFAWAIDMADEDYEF

HepG2 [7] = experiment: Cytotoxicity against human HepG2 cells at 25 uM after 72 hrs by MTS assay
MCF7 [8] = experiment: Cytotoxicity against human MCF7 cells assessed as cell viability at 25 uM after 72 hrs by MTS assay; conditions: MCF7, 72 h
HT-29 [9] = experiment: Cytotoxicity against human HT-29 cells at 25 uM after 72 hrs by MTS assay
[10] = Cytotoxicity against human CRL7761 cells after 3 days by MTS assay; assay type: cell-based; conditions: 72 h
In short: (§1)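 Non-tumour cells were CRL-7761 human skin, Vero monkey kidney (DMEM high glucose, 5% FBS, 10 mM HEPES) and NIH/3T3 mouse (DMEM, 10% calf serum). Cells were seeded, left 24 h, then switched to serum-free DMEM-F12 with albumin, transferrin and insulin, with or without compound. Exposure was 3 days at 37 °C.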

[11] = target: T1, DNA topoisomerase 1 (Homo sapiens); experiment: Induction of poisoning activity in human recombinant DNA topoisomerase 1 assessed as enhancement of in relaxation of supercoiled plasmid substrate DNA at 100 uM after 30 mins by agarose gel electrophoresis
In short: (§2)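 In the topo I cleavage (poison) assay, the relaxation format was used with 6 units of enzyme for 30 min at 37 °C. Reactions were stopped with SDS, digested with proteinase K and CIA-extracted. DNA was run on 1% agarose with and without ethidium bromide. Poisoning was scored by the presence of the nicked open-circular band, referenced to camptothecin.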

[12] = Cytotoxicity against mouse NIH/3T3 cells after 3 days by MTS assay; assay type: cell-based; conditions: NIH3T3, 72 h
In short: as §1

HepG2 [13] = experiment: Cytotoxicity against human HepG2 cells after 72 hrs by MTS assay; conditions: HepG2, 72 h
Vero = experiment: Cytotoxicity against african green monkey Vero cells after 3 days by MTS assay; assay type: cell-based; conditions: Chlorocebus sabaeus, 72 h
In short: as §1

HepG2 [14] = experiment: Cytotoxicity against human HepG2 cells assessed as cell viability at 25 uM after 24 hrs by MTS assay; assay type: functional; conditions: HepG2, 24 h, read-out: Activity
HT-29 [15] = experiment: Cytotoxicity against human HT-29 cells assessed as cell viability at 25 uM after 72 hrs by MTS assay; conditions: HT-29, 72 h
[16] = target: DNA topoisomerase 2-alpha (Homo sapiens) (UniProt P11388); experiment: Induction of poisoning activity in human recombinant DNA topoisomerase 2alpha assessed as enhancement of in relaxation of supercoiled plasmid substrate DNA at 100 uM after 30 mins by agarose gel electrophoresis
In short: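 For topo IIα cleavage, 0.25 µg supercoiled pRYG was incubated with 4 units of human topoisomerase IIα (p170) in Tris buffer with 2 mM ATP and 10 mM MgCl2 for 30 min at 37 °C. Workup was SDS stop, proteinase K, extraction and agarose electrophoresis. Poisoning was judged by appearance of a linear DNA band.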

[17] = target: T1, DNA topoisomerase 1 (Homo sapiens); experiment: Inhibition of human recombinant DNA topoisomerase 1-mediated DNA cleavage assessed as decrease in relaxation of supercoiled plasmid substrate DNA at 100 uM after 30 mins by agarose gel electrophoresis
MCF7 [18] = experiment: Cytotoxicity against human MCF7 cells at 25 uM after 72 hrs by MTS assay
HT-29 [19] = experiment: Cytotoxicity against human HT-29 cells assessed as cell viability at 100 uM after 72 hrs by MTS assay; conditions: HT-29, 72 h
HepG2 [20] = experiment: Cytotoxicity against human HepG2 cells assessed as cell viability at 100 uM after 72 hrs by MTS assay; conditions: HepG2, 72 h
MCF7 [21] = experiment: Cytotoxicity against human MCF7 cells assessed as cell viability at 100 uM after 72 hrs by MTS assay; conditions: MCF7, 72 h
[22] = target: T1, DNA topoisomerase 1 (Homo sapiens); experiment: Inhibition of human recombinant DNA topoisomerase 1-mediated DNA cleavage assessed as decrease in relaxation of supercoiled plasmid substrate DNA at 5 uM after 30 mins by agarose gel electrophoresis
MCF7 [23] = experiment: Cytotoxicity against human MCF7 cells assessed as cell viability at 20 uM after 72 hrs by MTS assay; conditions: MCF7, 72 h, read-out: Activity
HepG2 [24] = experiment: Cytotoxicity against human HepG2 cells assessed as cell viability at 16 uM after 72 hrs by MTS assay; conditions: HepG2, 72 h, read-out: Activity
HT-29 [25] = experiment: Cytotoxicity against human HT-29 cells assessed as cell viability at 20 uM after 24 hrs by MTS assay; assay type: functional; conditions: HT-29, 24 h, read-out: Activity
[26] = target: T1, DNA topoisomerase 1 (Homo sapiens); experiment: Induction of poisoning activity in human recombinant DNA topoisomerase 1 assessed as enhancement of in relaxation of supercoiled plasmid substrate DNA at 75 to 100 uM after 30 mins by agarose gel electrophoresis
In short: as §2

[27] = target: T1, DNA topoisomerase 1 (Homo sapiens); experiment: Induction of poisoning activity in human recombinant DNA topoisomerase 1 assessed as enhancement of in relaxation of supercoiled plasmid substrate DNA at 25 to 50 uM after 30 mins by agarose gel electrophoresis
In short: as §2

HepG2 [28] = experiment: Cytotoxicity against human HepG2 cells assessed as cell viability at 25 uM after 72 hrs by MTS assay; conditions: HepG2, 72 h

Chain of DNA topoisomerase 2-alpha (Homo sapiens) (P11388 whole entry): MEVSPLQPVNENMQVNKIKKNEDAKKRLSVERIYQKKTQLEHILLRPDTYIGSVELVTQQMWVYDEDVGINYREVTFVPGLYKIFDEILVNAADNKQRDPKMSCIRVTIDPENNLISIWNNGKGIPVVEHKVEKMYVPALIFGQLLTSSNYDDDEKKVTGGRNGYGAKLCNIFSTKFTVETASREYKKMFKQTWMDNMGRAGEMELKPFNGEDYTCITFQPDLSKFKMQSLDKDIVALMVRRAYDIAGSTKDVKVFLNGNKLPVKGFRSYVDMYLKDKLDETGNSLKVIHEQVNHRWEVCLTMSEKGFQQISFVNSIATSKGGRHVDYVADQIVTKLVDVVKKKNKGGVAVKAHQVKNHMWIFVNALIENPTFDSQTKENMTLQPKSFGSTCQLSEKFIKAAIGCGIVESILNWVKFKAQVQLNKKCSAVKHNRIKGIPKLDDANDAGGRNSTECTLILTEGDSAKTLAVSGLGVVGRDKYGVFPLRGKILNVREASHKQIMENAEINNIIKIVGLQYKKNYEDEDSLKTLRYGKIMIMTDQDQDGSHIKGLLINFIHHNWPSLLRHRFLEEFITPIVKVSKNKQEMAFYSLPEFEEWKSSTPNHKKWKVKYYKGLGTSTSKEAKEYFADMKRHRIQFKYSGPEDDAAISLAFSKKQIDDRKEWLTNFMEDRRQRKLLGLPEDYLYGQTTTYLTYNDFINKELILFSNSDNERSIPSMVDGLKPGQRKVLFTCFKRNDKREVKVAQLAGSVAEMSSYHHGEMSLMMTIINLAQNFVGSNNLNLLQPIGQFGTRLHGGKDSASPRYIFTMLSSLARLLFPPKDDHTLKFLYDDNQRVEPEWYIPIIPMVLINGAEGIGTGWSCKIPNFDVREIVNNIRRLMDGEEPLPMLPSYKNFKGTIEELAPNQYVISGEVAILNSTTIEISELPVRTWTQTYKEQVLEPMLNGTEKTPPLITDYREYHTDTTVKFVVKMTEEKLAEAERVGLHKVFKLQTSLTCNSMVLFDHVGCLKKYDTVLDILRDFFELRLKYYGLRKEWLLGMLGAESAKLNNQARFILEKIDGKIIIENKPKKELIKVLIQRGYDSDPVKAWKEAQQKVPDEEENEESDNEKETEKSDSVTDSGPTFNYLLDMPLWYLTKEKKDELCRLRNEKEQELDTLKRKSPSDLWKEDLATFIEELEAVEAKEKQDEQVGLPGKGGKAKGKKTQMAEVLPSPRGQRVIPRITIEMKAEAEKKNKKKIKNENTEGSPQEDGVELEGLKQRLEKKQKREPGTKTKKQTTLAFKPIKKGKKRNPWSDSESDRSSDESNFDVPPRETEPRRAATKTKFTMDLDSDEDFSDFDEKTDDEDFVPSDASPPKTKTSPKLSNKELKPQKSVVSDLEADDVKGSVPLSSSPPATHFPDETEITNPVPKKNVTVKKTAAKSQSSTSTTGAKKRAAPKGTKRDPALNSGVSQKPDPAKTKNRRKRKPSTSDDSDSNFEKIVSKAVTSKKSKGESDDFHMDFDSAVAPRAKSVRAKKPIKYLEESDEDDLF

SMILES | IC50 (MCF7 [1]) | inhibition [2] | IC50 (HT-29 [3]) | inhibition [4] | Activity (Nucleic Acid) | inhibition [5] | inhibition [6] | Activity (HepG2 [7]) | viability at 25 µM (MCF7 [8]) | Activity (HT-29 [9]) | IC50 [10] | Activity [11] | IC50 [12] | IC50 (HepG2 [13]) | IC50 (Vero) | viability at 25 µM (HepG2 [14]) | viability at 25 µM (HT-29 [15]) | Activity [16] | inhibition [17] | Activity (MCF7 [18]) | other results
Cc1ccc(S(=O)(=O)n2c(-c3ccccc3)c(C#CCO[C@H]3C[C@H](N)[C@@H](O)[C@H](C)O3)c3ccccc32)cc1 | 4.7 µM | Active | 7.3 µM | inactive | 49.7% | 103% | inactive | 100% | < 1% | 100% | 24.3 µM | inactive | 5.8 µM | 7.7 µM | 11.6 µM | < 1% | < 1% | inactive | 92.8% | 100% | 
Ic1c(-c2ccccc2)sc2ccccc12 |  |  |  |  |  |  |  |  |  |  |  | inactive |  |  |  |  |  | inactive |  |  | viability at 100 µM (HT-29 [19]): 89%; viability at 100 µM (HepG2 [20]): 87%; viability at 100 µM (MCF7 [21]): 111%
C[C@@H]1O[C@@H](OCC#Cc2c(-c3ccccc3)oc3ccccc23)C[C@H](N)[C@@H]1O | 6.6 µM |  | 5.2 µM | inactive | 62% | 6.5% | inactive | 100% | < 1% | 100% | 16.7 µM | inactive | 4.8 µM | 3.2 µM | 5.7 µM | < 1% | < 1% | inactive | 77.8% | 100% | 
COc1cccc2c1C(=O)c1c(O)c3c(c(O)c1C2=O)C[C@@](O)(C(=O)CO)C[C@@H]3O[C@H]1C[C@H](N)[C@H](O)[C@H](C)O1 [DOXORUBICIN] | 16.8 µM |  | 0.6 µM | inactive |  |  |  |  |  |  | > 25 µM |  | 3.5 µM | 1 µM | 10.4 µM | 8% | 43% | inactive |  |  | inhibition [22]: Active; viability at 20 µM (MCF7 [23]): 47%; viability at 16 µM (HepG2 [24]): 8%; viability at 20 µM (HT-29 [25]): 43%
Cc1ccc(S(=O)(=O)n2c(-c3ccccc3)c(C#CCO[C@H]3C[C@H](N)[C@H](O)[C@H](C)O3)c3ccccc32)cc1 | 4.8 µM | Active | 6.3 µM | inactive | 47.9% | 101% | inactive | 100% | < 1% | 100% | 16.5 µM | inactive | 5 µM | 5.9 µM | 10.2 µM | < 1% | < 1% | inactive | 80.1% | 100% | Activity [26]: inactive; Activity [27]: inactive
COc1cccc2c1C(=O)c1c(O)c3c(c(O)c1C2=O)C[C@@](O)(C(C)=O)C[C@@H]3O[C@H]1C[C@H](N)[C@H](O)[C@H](C)O1 [DAUNORUBICIN] | 5.5 µM |  | 0.4 µM | inactive |  |  |  |  |  |  | 10.5 µM |  | 1.8 µM | 0.7 µM | 2.5 µM |  | 11% |  |  |  | inhibition [22]: Active; viability at 20 µM (MCF7 [23]): 2%; viability at 25 µM (HepG2 [28]): 2%; viability at 16 µM (HepG2 [24]): 2%; viability at 20 µM (HT-29 [25]): 11%
CC[C@@]1(O)C(=O)OCc2c1cc1n(c2=O)Cc2cc3ccccc3nc2-1 |  |  |  |  |  |  |  |  |  |  |  | inactive |  |  |  |  |  | inactive |  |  | 
Cc1ccc(S(=O)(=O)n2c(-c3ccccc3)c(C#CCO[C@H]3CC[C@H](N)[C@H](C)O3)c3ccccc32)cc1 | 5.1 µM | Active | 5.4 µM | inactive | 38.6% | 86.2% |  | 100% | < 1% | 100% | 17.5 µM | inactive | 4.9 µM | 9.5 µM | 10.1 µM | < 1% | < 1% | inactive | 43.2% | 100% | 

— ChEMBL document CHEMBL1641417, “Cytotoxicity and topoisomerase I/II inhibition of glycosylated 2-phenyl-indoles, 2-phenyl-benzo[b]thiophenes and 2-phenyl-benzo[b]furans” (Bioorg Med Chem, 2011)
